Assay [1] can be described thus: Cytotoxicity against wild type human KB3-1 cells after 4 days by MTT assay. It counts as functional, cell-based. The following applies: KB 3-1, 96 h. In outline:
(§1)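 Growth inhibition in RPMI 8402, KB3-1, MDR1-expressing KBV-1 and BCRP-expressing KBH5.0 cells; IC50 reported as mean of three experiments ± standard deviation.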

Assay [2] is described as follows: Cytotoxicity against multidrug-resistant human KBH5.0 cells expressing BCRP after 4 days by MTT assay. Conditions: KBH5.0 cell, 96 h. The assay is classed as functional, cell-based. In outline: as §1
Assay [3] can be described thus: Cytotoxicity against human RPMI8402 cells after 4 days by MTT assay. The following applies: RPMI 8402, 96 h. The assay is classed as functional, cell-based. The procedure, abridged:
as §1

The nature of assay [4]: Cytotoxicity against multidrug-resistant human KBV1 cells expressing MDR1 after 4 days by MTT assay. The assay is classed as functional, cell-based. The following applies: KB-V1, 96 h. In outline: as §1
For assay [5], the system named is Nucleic Acid. Put plainly: Binding affinity to human G-quadruplex d[T2G3(T2AG3)3A] DNA assessed as change in transition temperature at 20 uM in presence of 150 mM K+ ions. The assay is classed as nucleic-acid assay. The procedure, abridged: (§2)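 Quadruplex UV melting of hTel DNA or AurA RNA at 5 µM in strand, ligand 20 µM, in 10 mM potassium phosphate pH 7.5 plus 132 mM KCl (150 mM total K+); Ttran from maxima or minima of first-derivative melting profiles; ΔTtran uncertainty 0.5 °C.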

Assay [6] relates to Nucleic Acid. Put plainly: Binding affinity to r[AG4CG2-CUG2UCG2AGUG2C] sequence of quadruplex RNA assessed as change in transition temperature at 20 uM in presence of 150 mM K+ ions. The assay is classed as nucleic-acid assay. The procedure, abridged: as §2
Assay [7] can be described thus: Cytotoxicity against human RPMI8402 cells. The assay is classed as functional, cell-based. The following applies: RPMI 8402. The procedure, abridged: as §1

In the case of `CC(C)[C@@H]1NC(=O)c2coc(n2)-c2coc(n2)-c2coc(n2)[C@H](CCCNC(=O)OC(C)(C)C)NC(=O)c2coc(n2)-c2coc(n2)-c2coc1n2`, the concentration for half-maximal inhibition (IC50) in assay [1] was 0.23 µM; in assay [2], 0.15 µM; in assay [3], 0.29 µM; in assay [4], over 10 µM.

For the compound `CC(=O)NCCCC[C@@H]1NC(=O)c2coc(n2)-c2coc(n2)-c2coc(n2)[C@H](C(C)C)NC(=O)c2coc(n2)-c2coc(n2)-c2coc1n2`, the IC50 is 0.71 µM in assay [1], 1.9 µM in assay [2], 0.75 µM in assay [3] and over 10 µM in assay [4].

For the compound `CC(C)(C)OC(=O)NCCC[C@@H]1NC(=O)c2coc(n2)-c2coc(n2)-c2coc(n2)[C@H](CCCNC(=O)OC(C)(C)C)NC(=O)c2coc(n2)-c2coc(n2)-c2coc1n2`, the IC50 in assay [1] was 0.45 µM; in assay [2] it was 0.38 µM; in assay [3] it was 1.4 µM; in assay [4] it was over 10 µM.

As for `CN(C)CCC[C@@H]1NC(=O)c2coc(n2)-c2coc(n2)-c2coc(n2)[C@H](CCCN(C)C)NC(=O)c2coc(n2)-c2coc(n2)-c2coc1n2`, the concentration for half-maximal inhibition (IC50) in assay [1] is 4.2 µM; in assay [2], 3 µM; in assay [3], over 10 µM; in assay [4] it was over 10 µM.

On to `NCCCC[C@@H]1NC(=O)c2coc(n2)-c2coc(n2)-c2coc(n2)[C@H](CCCCN)NC(=O)c2coc(n2)-c2coc(n2)-c2coc1n2`, for which the IC50 in assay [1], in assay [2] and in assay [4] was over 10 µM in each case.

`CC(C)[C@@H]1NC(=O)c2coc(n2)-c2coc(n2)-c2coc(n2)[C@H](CCCN)NC(=O)c2coc(n2)-c2coc(n2)-c2coc1n2`: the IC50 is 0.8 µM in assay [1], 0.38 µM in assay [2], 2.5 µM in assay [3] and over 10 µM in assay [4].

As to `CN(C)CCCC[C@@H]1NC(=O)c2coc(n2)-c2coc(n2)-c2coc(n2)[C@H](CCCCN(C)C)NC(=O)c2coc(n2)-c2coc(n2)-c2coc1n2`, the half-maximal inhibitory concentration (IC50) in assay [1] was 4 µM; in assay [2], 3.6 µM; in assay [3] it was over 10 µM; in assay [4], over 10 µM.

For the compound `CC(=O)NCCC[C@@H]1NC(=O)c2coc(n2)-c2coc(n2)-c2coc(n2)[C@H](CCCNC(C)=O)NC(=O)c2coc(n2)-c2coc(n2)-c2coc1n2`, the IC50 in assay [1], in assay [2], in assay [3] and in assay [4] was over 10 µM in each case.

Turning to `CC(C)[C@@H]1NC(=O)c2coc(n2)-c2coc(n2)-c2coc(n2)[C@H](C(C)C)NC(=O)c2coc(n2)-c2coc(n2)-c2coc1n2` [HEXAOXAZOLE DIVALINE], the IC50 in assay [1] was 0.35 µM; in assay [2], 0.45 µM; in assay [3], 0.54 µM; in assay [4], 7.7 µM; in assay [7] it was 0.54 µM. In addition, the figures for the ΔTm with Nucleic Acid [5] and in the assay with Nucleic Acid [6] were 11.5 °C and 19.5 °C, respectively.

For `CC(=O)NCCCC[C@@H]1NC(=O)c2coc(n2)-c2coc(n2)-c2coc(n2)[C@H](CCCCNC(C)=O)NC(=O)c2coc(n2)-c2coc(n2)-c2coc1n2`, the IC50 in assay [1] is 4 µM; in assay [2], 4.5 µM; in assay [3], 3.3 µM; in assay [4], over 10 µM.

For `CC(C)(C)OC(=O)NCC[C@@H]1NC(=O)c2coc(n2)-c2coc(n2)-c2coc(n2)[C@H](CCNC(=O)OC(C)(C)C)NC(=O)c2coc(n2)-c2coc(n2)-c2coc1n2`, the IC50 in assay [1] is 0.25 µM; in assay [2] it was 0.25 µM; in assay [3], 0.35 µM; in assay [4] it was over 10 µM.

`CN(C)CC[C@@H]1NC(=O)c2coc(n2)-c2coc(n2)-c2coc(n2)[C@H](CCN(C)C)NC(=O)c2coc(n2)-c2coc(n2)-c2coc1n2`: the half-maximal inhibitory concentration (IC50) in assay [1] was 2.8 µM; in assay [2], 0.65 µM; in assay [3] it was 4.3 µM; in assay [4], over 10 µM.

For the compound `CC(=O)NCCC[C@@H]1NC(=O)c2coc(n2)-c2coc(n2)-c2coc(n2)[C@H](C(C)C)NC(=O)c2coc(n2)-c2coc(n2)-c2coc1n2`, the IC50 was 3.4 µM in assay [1], 3 µM in assay [2], 2.5 µM in assay [3] and over 10 µM in assay [4].

Consider `CC(C)[C@@H]1NC(=O)c2coc(n2)-c2coc(n2)-c2coc(n2)[C@H](CCCN(C)C)NC(=O)c2coc(n2)-c2coc(n2)-c2coc1n2`, for which the 50% inhibitory concentration (IC50) in assay [1] was 0.3 µM; in assay [2], 0.07 µM; in assay [3], 0.23 µM; in assay [4], over 10 µM. Moreover, in the assay on Nucleic Acid [5], the ΔTm stood at 24 °C.

Consider `CC(C)[C@@H]1NC(=O)c2coc(n2)-c2coc(n2)-c2coc(n2)[C@H](CCCCNC(=O)OC(C)(C)C)NC(=O)c2coc(n2)-c2coc(n2)-c2coc1n2`, for which the IC50 in assay [1] is 0.3 µM; in assay [2], 0.33 µM; in assay [3], 0.35 µM; in assay [4], over 10 µM.

For `NCCC[C@@H]1NC(=O)c2coc(n2)-c2coc(n2)-c2coc(n2)[C@H](CCCN)NC(=O)c2coc(n2)-c2coc(n2)-c2coc1n2`, the IC50 is 6.3 µM in assay [1], 3.1 µM in assay [2], over 10 µM in assay [3] and over 10 µM in assay [4].

As for `CC(C)[C@@H]1NC(=O)c2coc(n2)-c2coc(n2)-c2coc(n2)C/C=C/c2coc(n2)-c2coc(n2)-c2coc1n2`, the 50% inhibitory concentration (IC50) worked out at 0.04 µM in assay [1], 0.04 µM in assay [2], 0.03 µM in assay [3] and 3.5 µM in assay [4].

With `CC(C)[C@@H]1NC(=O)c2coc(n2)-c2coc(n2)-c2coc(n2)[C@H](CCNC(=O)OC(C)(C)C)NC(=O)c2coc(n2)-c2coc(n2)-c2coc1n2`, the IC50 in assay [1] is 0.29 µM; in assay [2] it was 0.25 µM; in assay [3] it was 0.31 µM; in assay [4] it was over 10 µM.

As to `CC(C)[C@@H]1NC(=O)c2coc(n2)-c2coc(n2)-c2coc(n2)[C@H](CCN)NC(=O)c2coc(n2)-c2coc(n2)-c2coc1n2`, the IC50 is 2.2 µM in assay [1], 1.2 µM in assay [2], 1.2 µM in assay [3] and over 10 µM in assay [4].

For the compound `CC(=O)NCC[C@@H]1NC(=O)c2coc(n2)-c2coc(n2)-c2coc(n2)[C@H](C(C)C)NC(=O)c2coc(n2)-c2coc(n2)-c2coc1n2`, the IC50 is 0.45 µM in assay [1], 0.9 µM in assay [2], 0.95 µM in assay [3] and over 10 µM in assay [4].

Consider `CC(C)[C@@H]1NC(=O)c2coc(n2)-c2coc(n2)-c2coc(n2)[C@H](CCCCN)NC(=O)c2coc(n2)-c2coc(n2)-c2coc1n2`, for which the IC50 in assay [1] was 3.4 µM; in assay [2] it was 3 µM; in assay [3] it was 4.8 µM; in assay [4], over 10 µM.

For `CC(=O)NCC[C@@H]1NC(=O)c2coc(n2)-c2coc(n2)-c2coc(n2)[C@H](CCNC(C)=O)NC(=O)c2coc(n2)-c2coc(n2)-c2coc1n2`, the IC50 in assay [1], in assay [2], in assay [3] and in assay [4] was over 10 µM each time.

`CC(C)(C)OC(=O)NCCCC[C@@H]1NC(=O)c2coc(n2)-c2coc(n2)-c2coc(n2)[C@H](CCCCNC(=O)OC(C)(C)C)NC(=O)c2coc(n2)-c2coc(n2)-c2coc1n2`: the 50% inhibitory concentration (IC50) in assay [1] was 0.25 µM; in assay [2], 0.33 µM; in assay [3] it was 0.4 µM; in assay [4] it was over 10 µM.

Turning to `NCC[C@@H]1NC(=O)c2coc(n2)-c2coc(n2)-c2coc(n2)[C@H](CCN)NC(=O)c2coc(n2)-c2coc(n2)-c2coc1n2`, the IC50 in assay [1], in assay [2], in assay [3] and in assay [4] was over 10 µM each time.

Values taken from ChEMBL document CHEMBL1157757, “Macrocyclic hexaoxazoles: Influence of aminoalkyl substituents on RNA and DNA G-quadruplex stabilization and cytotoxicity” (Bioorg Med Chem Lett, 2010).
